# Read-outs that look alike come from different tables or passages of the source.
# Columns and labels:
# Sprague Dawley rats [1] = experiment: functional observational battery; format: in vivo, rat; details: female rats, oral ≤ 1000 mg/kg/day, 0.5 hours post-dose on day 2
# Method in brief: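 Eight female Sprague Dawley rats per group received oral gavage on days 1 and 2 at 0, 100, 300 or 1000 mg/kg/day (vehicle: 5% DMSO, 40% PEG 400, 55% saline; 10 mL/kg). Functional observational battery run once pre-dose and about 0.5 h post-dose on day 2, at the same time of day ±2 h. It covered sensory reactivity (approach response, righting reflex), grip strength, foot splay and body temperature.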
# Sprague Dawley rats [2] = experiment: locomotor activity assessments; format: in vivo, rat; details: female rats; for basic movements: day 2, 4–6 minutes post-commencement of assessment, control 375, p ≤ 0.05
# Method in brief: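 Female rats, 8 per group, dosed orally on days 1 and 2 at 0–1000 mg/kg/day. Tested pre-dose and on day 2: within 10 min after the functional battery, each rat was placed in a dark, sound-attenuated chamber. Photocell recording ran for 40 min, reported in 20 intervals of 2 min each. Read-outs: basic movement, horizontal and vertical ambulation, fine movement, rearing.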
# Sprague Dawley rats [3] = experiment: pulmonary assessments; format: in vivo, rat; details: male rats, any dose level (100–1000 mg/kg/day)
# Method in brief: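 Eight male Sprague Dawley rats per group. Acclimated 4 days, then placed in head-out plethysmography chambers three times on separate days. On day 1, a single oral gavage dose of 0, 100, 300 or 1000 mg/kg (DMSO/PEG 400/saline vehicle), then immediate chamber placement. Recorded at baseline, through 6 h and about 24 h post-dose. Analysed by repeated-measures ANCOVA with Dunnett–Hsu comparisons against control.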
# [4] = toxicokinetic analysis in rat plasma; format: in vivo; details: all dose groups
# Method in brief: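 Toxicokinetic cohort of 60 Sprague Dawley rats (30 male), separate from the pharmacology groups. A single oral dose was given on day 1 at 0, 100, 300 or 1000 mg/kg (maleate salt). Blood was drawn from the jugular vein of non-fasted rats on a serial schedule. Cmax, Tmax and AUC were derived from plasma concentration–time data.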
# Sprague Dawley rats [5] = experiment: clinical observations and examinations in rats; format: in vivo, rat; details: rats treated with trazpiroben
# Method in brief: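 Sprague Dawley rats, 11–12 weeks old, group-housed and acclimatised at least 1 week. Oral gavage at 0 (vehicle: 5% DMSO, 40% PEG 400, 55% saline), 100, 300 or 1000 mg/kg/day, 10 mL/kg, dose expressed as maleate salt. Checked twice daily for mortality, abnormalities and signs of pain or distress. Ophthalmic examination and body weight were recorded once pre-dose.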
# beagle dogs [6] = experiment: telemetry ECG evaluation in dogs; format: in vivo, dog
# Method in brief: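 Male beagles with abdominal ECG/pressure/temperature transmitters implanted at least 2 weeks before. Oral capsule doses of 0, 1, 10 or 30 mg/kg in a Latin square with 2-day washouts. ECG recorded from at least 90 min pre-dose to about 18 h post-dose. QTc from a per-animal regression of 1-min QT versus RR means on the control day. Waveform review at 1, 2, 4, 8, 12 and 18 h. Repeated-measures ANCOVA with Dunnett tests.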
# beagle dogs [7] = experiment: telemetry hemodynamic measurements in dogs; format: in vivo, dog; details: for adjusted mean diastolic pressure, lower vs control: 1 hour post-dose; for adjusted mean pulse pressure, lower than controls / adjusted mean systolic pressure, lower than controls: 3 hours post-dose; for adjusted mean systolic pressure, lower than controls: not significant
# Method in brief: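 Telemetered male beagles (abdominal transmitter implanted at least 2 weeks before) given oral capsules at 0, 1, 10 or 30 mg/kg in a Latin square on days 1, 4, 8 and 11. Systolic, diastolic and mean arterial pressure, pulse pressure and heart rate recorded continuously from at least 90 min pre-dose to about 18 h post-dose. Analysed by repeated-measures ANCOVA with Dunnett or Dunnett–Hsu comparisons against control.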
# beagle dogs [8] = experiment: clinical observations, body weight and body temperature in dogs; format: in vivo, dog
# Method in brief: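 Four male beagles, 17–18 months old, 9.9–12.8 kg. Oral gelatin capsules at 0 (Avicel:Explotab 10:1), 1, 10 or 30 mg/kg (maleate salt) on days 1, 4, 8 and 11, in a Latin square with ascending doses and 2-day washouts. Checked twice daily for mortality, abnormalities and distress, with daily cage-side observations. Body weight recorded pre-dose and the day before each dosing. Body temperature recorded by implanted telemetry.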
# hERG potassium channel = details: cited from earlier work
# rats = details: doses up to 30 mg/kg; cited from earlier work
# [9] = beagle dogs; cited from earlier work
# D2 receptor [10] = details: rats, prolactin release as pharmacodynamic biomarker; cited from earlier work
# D2 receptor [11] = details: humans, cited from earlier work
# humans = details: any dose up to the maximum of 300 mg; cited from earlier work
# [12] = rats, 100 mg/kg; cited from earlier work
# [13] = dogs, 50 mg/kg; cited from earlier work
# P-glycoprotein (P-gp) = details: cited from earlier work
# CYP enzyme = details: cited from earlier work
# CYP3A4 = details: cited from earlier work
compound,measurement,setting,value
O=C(O)c1cccc(CN2CN(C3CCCCC3)C3(CCN(CCCC(=O)c4ccccc4)CC3)C2=O)c1 [Trazpiroben],effects on FOB assessment results,Sprague Dawley rats [1],No effects were observed
same,basic movements,Sprague Dawley rats [2]; 300 mg/kg/day,199 basic movements in 2 minutes
same,basic movements,Sprague Dawley rats [2]; 1000 mg/kg/day,171 basic movements in 2 minutes
same,counts of horizontal and vertical ambulation,"Sprague Dawley rats [2]; ≥ 300 mg/kg/day, 2–6 minutes post-dose",significantly decreased
same,effect on respiration rate or minute volume,Sprague Dawley rats [3],No biologically relevant effect
same,observed Cmax for each group of rats receiving trazpiroben,[4],≥ 1450 ng/mL
same,"clinical observations, ophthalmic and body weight parameters",Sprague Dawley rats [5],No unexpected clinical observations or changes
same,mortality,Sprague Dawley rats [5],no trazpiroben-related mortality
same,"adjusted PR interval mean, lower than control","beagle dogs [6]; dogs, 30 mg/kg, 3 hours after administration (maximal effect)",12%
same,adjusted PR interval mean,"beagle dogs [6]; dogs, 30 mg/kg, 3 hours after administration, control 102 msec",90 ms
same,effects on QRS duration or QT interval corrected for heart rate (QTc),"beagle dogs [6]; dogs, 1, 10, 30 mg/kg",no trazpiroben-related effects
same,"QT interval, lower than control","beagle dogs [6]; dogs, first light cycle, 30 mg/kg, not significant at any dose",≤ 6%
same,abnormal ECG waveforms or arrhythmias,"beagle dogs [6]; male beagle dogs, oral 1, 10, 30 mg/kg",No abnormal ECG waveforms or arrhythmias were recorded
same,"adjusted mean diastolic pressure, higher vs control","beagle dogs [7]; 1 mg/kg, 4 hours post-dose, p ≤ 0.05",6%
same,"adjusted mean diastolic pressure, lower vs control","beagle dogs [7]; 10 mg/kg, p ≤ 0.05",5%
same,"adjusted mean pulse pressure, lower than controls",beagle dogs [7]; 10 mg/kg,15%
same,"adjusted mean systolic pressure, lower than controls",beagle dogs [7]; 10 mg/kg,6%
same,"adjusted mean diastolic pressure, higher vs control","beagle dogs [7]; 10 mg/kg, 4 hours post-dose, p ≤ 0.05",8%
same,"adjusted mean diastolic pressure, higher vs control","beagle dogs [7]; 10 mg/kg, 5 hours post-dose, p ≤ 0.01",6%
same,"adjusted mean diastolic pressure, lower vs control","beagle dogs [7]; 30 mg/kg, p ≤ 0.01",8%
same,"adjusted mean pulse pressure, lower than controls",beagle dogs [7]; 30 mg/kg,23%
same,"heart rate, higher than control","beagle dogs [7]; 30 mg/kg, 3 hours post-dose (greatest effect), first light cycle",28%
same,"adjusted mean systolic pressure, lower than controls",beagle dogs [7]; 30 mg/kg,9%
same,"adjusted mean diastolic pressure, higher vs control","beagle dogs [7]; 30 mg/kg, 4 hours post-dose, p ≤ 0.05",5%
same,"adjusted mean diastolic pressure, higher vs control","beagle dogs [7]; 30 mg/kg, 5 hours post-dose, p ≤ 0.01",6%
same,"changes in diastolic pressure, different from control","beagle dogs [7]; all changes, all doses",≤ 8%
same,effects on body weight or temperature,beagle dogs [8]; doses ≤ 30 mg/kg,not associated with effects on body weight or temperature
same,survival,beagle dogs [8]; to study termination on day 12,all dogs survived
same,"difference in affinity, hERG versus intended D2/D3 receptor targets",hERG potassium channel,"10,000 fold"
same,effects in rotarod testing (motor coordination),rats,no trazpiroben-related effects were observed
same,median Tmax,[9],approximately 1 hour post-dose
same,dose at which maximal D2 receptor engagement occurs,D2 receptor [10],1 mg/kg
same,dose at which maximal D2 receptor engagement occurs,D2 receptor [11]; first-in-human Phase I trial,10 mg
same,average Cmax in plasma at maximal D2 receptor engagement,D2 receptor [11]; inferred using prolactin release,~ 11 ng/mL
same,CNS effects,humans,no CNS effects noted
same,brain penetration,[12],minimal brain penetration
same,brain penetration,[13],minimal brain penetration
same,substrate for the efflux transporter P-glycoprotein (P-gp),P-glycoprotein (P-gp),substrate
same,potential for CYP enzyme induction or inhibition,CYP enzyme,limited potential for CYP enzyme induction or inhibition
same,CYP3A4 substrate classification,"CYP3A4; Phase I drug–drug interaction study in healthy volunteers, ref NCT03161405",non-sensitive CYP3A4 substrate
"O=c1[nH]c2ccccc2n1CCCN1CCC(n2c(=O)[nH]c3cc(Cl)ccc32)CC1 [domperidone, reference compound]",IC50,"hERG potassium channel; read-out: IC50, hERG potassium channel",57 nM
same,metabolizing enzyme,CYP3A4,primarily metabolized via the cytochrome P450 (CYP) 3A4 enzyme

# Reference: publication PMC8842350 (Journal of Experimental Pharmacology, 2022)
